Compound activity as filed in PubChem.
An excerpt weighted towards active compounds, which were near 5.8% of everything screened.
IDH1 R132H inh: inhibitors of IDH1 R132H reductase, primary screen, biochemical, plate reader, single point. inhibition, % at 10 µM. diaphorase/resazurin fluorescence, 60 min. 0.18% of 70,000 active. Isocitrate dehydrogenase [NADP] cytoplasmic (Homo sapiens), O75874; in the data active = inhibition above about 34%; inconclusive = no clear call, values can overlap the other calls; inactive = below about 11%;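 also: 0% = DMSO and 100% = no enzyme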
T cruzi growth-1: T. cruzi intracellular proliferation inhibitors, primary screen, cell-based, beta-gal Tulahuen parasites, NIH3T3 host, luminescence | inhibition, % at 8.34 µM | T. cruzi beta-gal in NIH3T3, GalScreen luminescence, 90 h | 5.9% of 77,000 active;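 active = mean inhibition above about 93%, with at least 55% of replicates each passing it, limit read from the data, passing the limit was not always enough; inconclusive = only one of those two conditions holds; inactive = neither condition holds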
Pf Dd2 growth: P. falciparum Dd2 growth inhibitors, primary screen, SYBR Green fluorescence, single dose replicates | 72 h; hits give low values | activity change, % at 10 µM | 2.3% of 94,000 active | AID 1159554, 2015; in the data active = activity change below about -80%; inconclusive = no clear call, values can overlap the other calls
KDM4C inh: inhibitors of GASC-1 (KDM4C) histone demethylase, primary screen, biochemical, single concentration HTS; GST-KDM4C 2-372, H3K9me3 peptide, LANCE TR-FRET; inhibition, % at 12.5 µM; 0.15% of 96,000 active;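 active = mean replicate inhibition above about 25%, with at least 55% of replicates also reaching it, limit read from the data, passing the limit was not always enough; inconclusive = only one of those two conditions met; inactive = neither condition met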
Target sequence (Q9H3R0 2-372 limits assumed): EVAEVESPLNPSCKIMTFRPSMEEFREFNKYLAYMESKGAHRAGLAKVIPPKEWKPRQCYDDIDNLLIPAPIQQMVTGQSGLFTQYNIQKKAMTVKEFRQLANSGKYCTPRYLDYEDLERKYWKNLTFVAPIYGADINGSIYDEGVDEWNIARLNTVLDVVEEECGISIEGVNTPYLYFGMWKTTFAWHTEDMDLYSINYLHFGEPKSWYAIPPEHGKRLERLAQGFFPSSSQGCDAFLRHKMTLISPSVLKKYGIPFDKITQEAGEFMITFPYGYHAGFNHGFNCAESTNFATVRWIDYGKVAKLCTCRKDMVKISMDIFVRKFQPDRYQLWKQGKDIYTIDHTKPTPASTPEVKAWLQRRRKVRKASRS
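Assay system: GST-GASC-1 enzyme fragment 2-372 | Amount: 10 nM enzyme | Medium: HEPES buffer, pH 7.5, plus ascorbate | Reagent: H3K9me3 peptide substrate, Fe(II), 2-oxoglutarate | Doses: Single-point compound screen | Incubation: 30 min demethylation and 1 h detection at room temperature | Measured by: LANCE TR-FRET, excitation 340 nm, emissions 618 and 671 nm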
T cruzi growth-2: T. cruzi intracellular proliferation inhibitors, confirmation, cell-based, NIH3T3 host, beta-gal parasite, luminescence, cherry-pick; shares compounds with T cruzi growth-1; T. cruzi beta-gal in NIH3T3, GalScreen luminescence, 90 h; inhibition, % at 8.35 µM; 72% of 5,600 active; AID 651739, 2012;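 active = mean replicate inhibition above about 95% and at least 55% of replicates individually reaching it, limit read from the data; inconclusive = only one of the two criteria is met; inactive = neither criterion is met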
T cruzi growth-3: inhibitors of intracellular T. cruzi replication, confirmation, NIH3T3 host cells, beta-gal parasites, cherry-pick, set 2; inhibition, % at 2.09 µM; 21% of 5,600 active; shares compounds with T cruzi growth-1; T. cruzi beta-gal in NIH3T3, GalScreen luminescence, 90 h;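 active = mean inhibition above about 95%, with at least 55% of replicates also reaching it, limit read from the data; inconclusive = meets just one of the two conditions; inactive = meets neither condition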;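 also: plate controls were neutral control median for no effect and positive control median for full effect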
3T3 cytotox: cytotoxicity in mouse NIH/3T3 fibroblasts, confirmation, cytotoxicity control for T. cruzi proliferation inhibitor project, cell-based, cherry-pick, single point; cytotoxicity (signal decrease), % at 8.35 µM; AID 651742, 2012; shares compounds with T cruzi growth-1; NIH/3T3 viability, CellTiter-Glo ATP luminescence, 90 h; 14% of 5,600 active;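 active = mean signal decrease across replicates above about 35% based on untreated-well scatter, with enough replicates individually passing, limit read from the data; inconclusive = no rule stated though some were filed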;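 also: 0% = median of neutral control wells and 100% = median of positive control wells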
NIH3T3 tox 2: NIH/3T3 fibroblast cytotoxicity, confirmation, cytotoxicity control, cell-based, cherry-pick, single point, set 2 | shares compounds with T cruzi growth-1 | NIH/3T3 viability, CellTiter-Glo ATP luminescence, 90 h | inhibition, % at 24.9 µM | 56% of 5,600 active;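 active = mean loss of cell viability signal at or above a set limit, and enough replicates individually reaching it; inconclusive = meets only the mean limit or only the replicate share; inactive = meets neither condition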;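 also: 0% = median of neutral control wells and 100% = median of positive control wells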
* hit, by the source's call; ? = inconclusive; . = no result given.

SMILES | IDH1 R132H inh | T cruzi growth-1 | Pf Dd2 growth | KDM4C inh | T cruzi growth-2 | T cruzi growth-3 | 3T3 cytotox | NIH3T3 tox 2
O=C(C[C@@H]1CC[C@@H]2[C@H](COC[C@@H](O)CN2C(=O)Nc2ccc(Cl)c(Cl)c2)O1)NCc1ccc(Cl)c(Cl)c1 | . | 108.7* | -16.4 | -0.4 | 90.6 | 96.6* | 2.6 | 90.0*
C[C@@H]1CCCCO[C@@H](CN(C)Cc2ccc(C(=O)O)cc2)[C@H](C)CN([C@H](C)CO)C(=O)c2cc(NC(=O)C3CCCCC3)ccc2O1 | -2.6 | -5.3 | 39.8 | 0.2 | . | . | . | .
COc1ccc2c3c(n(C)c2c1)[C@H](CO)NCC31CN(CC2CCOCC2)C1 | . | . | 4.5 | -1.5 | . | . | . | .
C[C@@H]1CN([C@H](C)CO)S(=O)(=O)c2ccc(C#Cc3ccccc3)cc2O[C@H]1CN(C)S(=O)(=O)c1cn(C)cn1 | -4.2 | 99.5* | -86.1* | -1.5 | 107.0* | 37.4 | 66.7* | 50.9*
CN1C(=O)c2cc(NC(=O)c3ccc(F)c(F)c3)ccc2OC[C@@H]2O[C@H](CC(=O)N[C@H]3CCN(Cc4ccccc4)C3)CC[C@H]21 | . | 111.3* | . | 1.1 | 98.7* | 57.5 | -14.5 | -11.5
COc1ccccc1CNC(=O)C[C@H]1C[C@H]2c3cc(NC(=O)Nc4ccc(C(F)(F)F)cc4)ccc3O[C@H]2[C@@H](CO)O1 | -0.1 | 122.9* | -32.7 | -0.1 | 105.3* | 65.3 | -9.1 | -1.5
C[C@@H]1CCCCO[C@H](CN(C)S(=O)(=O)c2ccc(F)cc2)[C@H](C)CN([C@H](C)CO)C(=O)c2cc(NS(=O)(=O)c3ccccc3)ccc2O1 | . | 104.0* | -45.9 | -1.7 | 113.8* | 78.7 | 18.0 | 7.2
O=C(O)CCCCCCC(=O)N/N=C/c1cc(F)ccc1O | 1.5 | . | . | . | . | . | . | .
C[C@@H]1CCCCO[C@@H](CN(C)C(=O)C2CCCCC2)[C@@H](C)CN([C@@H](C)CO)C(=O)c2cc(NC(=O)Nc3cccc4ccccc34)ccc2O1 | . | 109.8* | -89.2* | 0.5 | 105.7* | 65.1 | -9.3 | -26.9
O=C(C[C@H]1CC[C@H]2[C@@H](COC[C@H](O)CN2Cc2ccc(Oc3ccccc3)cc2)O1)N1CCN(c2ccccc2)CC1 | . | 134.4* | -52.2 | -0.1 | 105.4* | 44.2 | 6.9 | 38.2*
C[C@H]1CN([C@@H](C)CO)C(=O)c2cccc(NC(=O)c3ccncc3)c2O[C@@H]1CN(C)Cc1ccc(C(=O)Nc2ccccc2N)cc1 | 0.0 | 97.6* | -70.1 | -0.4 | 107.6* | 100.8* | 6.3 | 46.5*
COc1ccccc1C#Cc1ccc2c(c1)O[C@@H](CN(C)Cc1ccncc1)[C@@H](C)CN([C@H](C)CO)S2(=O)=O | -5.4 | 98.0* | -78.3 | -0.6 | 101.8* | 104.0* | -7.6 | -16.0
COCC(=O)N1CC[C@H]2[C@@H]1c1cc(-c3cccc(OC)c3)ccc1N(C)[C@H]2CO | . | 101.0* | 8.4 | 1.7 | 107.9* | 78.5 | 3.5 | -6.6
COc1cc(C2c3cc(O[C@@H]4O[C@H](CO)[C@@H](O)[C@H](O)[C@H]4O)c(OC)cc3CC(CO)C2CO)ccc1O (some centres not stated) | -0.2 | . | . | . | . | . | . | .
COc1ccccc1-c1ccc2c(c1)[C@H]1[C@H](CCN1S(=O)(=O)c1ccccc1OC)[C@@H](CO)N2 | . | 5.7 | -54.0 | -2.4 | . | . | . | .
CCC(=O)N1CC[C@@H]2[C@H]1c1cc(-c3ccccc3F)ccc1N(C)[C@@H]2CO | . | 100.2* | 30.4 | 1.1 | 104.3* | 15.9 | -10.2 | 9.2
